Data from ChEMBL document CHEMBL3102763, “Synthesis, radiosynthesis and first in vitro evaluation of novel PET-tracers for the dopamine transporter: [(11)C]IPCIT and [(18)F]FE@IPCIT” (Bioorg Med Chem, 2013).

How the values were obtained:
[1] = Metabolic stability in human plasma assessed as compound remaining after 1 hr by radio-HPLC analysis; type: ADME, cell-free; conditions: read-out: Stability
Outline: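 Radiotracer (10 µL) incubated in 500 µL pooled Li-heparin human plasma at 37 °C for up to 60 min, with ethanol kept at or below 2% final. Aliquots are quenched with one volume of ice-cold MeOH/ACN (10/1) and centrifuged (23,000g, 4 min, 5 °C). Supernatants are analysed by radio-HPLC for percent […].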

[2] = Drug metabolism in human liver microsomes after 1 hr by radio-HPLC analysis relative to control; type: ADME; conditions: read-out: Drug metabolism
Outline: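 Pooled human liver microsomes are preincubated 5 min at 37 °C in pH 7.4 phosphate buffer with an NADPH-generating system. Formulated radiotracer (6 µL) is then added in 300 µL final volume, with ethanol at or below 2%. Incubations are quenched with one volume MeOH/ACN (10/1), vortexed and centrifuged. Supernatants are analysed by radio-HPLC for percent intact tracer.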

[3] = system: CES1b/CES1c/CES2; assay: Metabolic stability assessed as human CES1b/CES1c/CES2-mediated hydrolysis measuring compound remaining after 60 mins by radio-HPLC analysis; type: ADME; conditions: human carboxylesterases CES1b, CES1c and CES2, read-out: Stability
Outline: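 A 1/1/1 mixture (20 µL) of human CES1b, CES1c and CES2 (each 5 mg/mL) is diluted with 270 µL phosphate buffer pH 7.4. Radiotracer (6 µL) is incubated in it, quenched with MeOH/ACN (10/1) and centrifuged. Supernatants are analysed by radio-HPLC for percent intact tracer.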

[4] = target: T1, Sodium-dependent noradrenaline transporter (Homo sapiens, UniProt P23975); assay: Binding affinity to NET (unknown origin)
T1 sequence (P23975 whole entry): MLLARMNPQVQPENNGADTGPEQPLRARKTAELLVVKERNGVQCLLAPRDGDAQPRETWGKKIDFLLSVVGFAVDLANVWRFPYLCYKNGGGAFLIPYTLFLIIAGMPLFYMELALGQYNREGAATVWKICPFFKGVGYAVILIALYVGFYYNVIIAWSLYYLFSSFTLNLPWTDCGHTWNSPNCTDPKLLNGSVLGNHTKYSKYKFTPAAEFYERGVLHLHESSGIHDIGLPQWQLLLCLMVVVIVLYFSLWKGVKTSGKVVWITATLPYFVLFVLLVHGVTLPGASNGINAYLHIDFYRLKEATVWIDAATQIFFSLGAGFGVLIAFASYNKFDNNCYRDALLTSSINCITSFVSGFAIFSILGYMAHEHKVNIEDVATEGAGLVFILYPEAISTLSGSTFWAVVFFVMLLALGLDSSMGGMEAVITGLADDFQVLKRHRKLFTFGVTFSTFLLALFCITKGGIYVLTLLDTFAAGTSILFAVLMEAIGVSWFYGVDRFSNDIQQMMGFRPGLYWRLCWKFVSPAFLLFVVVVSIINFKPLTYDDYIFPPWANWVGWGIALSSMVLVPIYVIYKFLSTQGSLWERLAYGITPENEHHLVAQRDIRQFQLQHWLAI
Outline: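 Human NET membranes (3 µg protein/unit) in 100 mM NaCl, 50 mM Tris-HCl pH 7.4, with [3H]nisoxetine as radioligand. Run as the DAT competition assay: 2 h incubation, centrifugation at about 40,000g and β-scintillation counting. IC50 and Ki are derived from competition plots.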

[5] = target: T2, Sodium-dependent dopamine transporter (Homo sapiens, UniProt Q01959); assay: Binding affinity to DAT (unknown origin)
T2 sequence (Q01959 whole entry): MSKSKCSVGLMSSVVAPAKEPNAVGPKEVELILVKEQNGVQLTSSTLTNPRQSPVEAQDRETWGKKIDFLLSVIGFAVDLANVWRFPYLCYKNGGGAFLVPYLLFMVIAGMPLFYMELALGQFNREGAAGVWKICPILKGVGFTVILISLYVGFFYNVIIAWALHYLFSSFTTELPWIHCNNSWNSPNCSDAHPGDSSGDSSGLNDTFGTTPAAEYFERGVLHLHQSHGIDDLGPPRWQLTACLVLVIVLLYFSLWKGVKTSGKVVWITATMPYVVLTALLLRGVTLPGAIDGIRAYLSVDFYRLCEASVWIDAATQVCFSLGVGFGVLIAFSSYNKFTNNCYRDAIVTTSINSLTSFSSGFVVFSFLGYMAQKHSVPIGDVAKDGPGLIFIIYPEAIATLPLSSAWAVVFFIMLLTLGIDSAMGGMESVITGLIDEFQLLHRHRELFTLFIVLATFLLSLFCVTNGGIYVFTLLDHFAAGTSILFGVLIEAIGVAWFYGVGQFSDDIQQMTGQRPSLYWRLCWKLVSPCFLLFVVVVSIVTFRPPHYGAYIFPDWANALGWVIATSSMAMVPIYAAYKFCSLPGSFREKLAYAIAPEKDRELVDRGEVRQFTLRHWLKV
Outline: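 Competition binding on human DAT-expressing membranes (12.7 µg protein/unit) in 50 mM Tris-HCl, 100 mM NaCl, pH 7.4. The radioligand was ³H-WIN 35,428, added from a 3 nM solution. Non-specific binding was defined with 10 µM GBR 12909. After 2 h incubation, membranes were pelleted at about 40,000g and washed with ice-cold buffer, then counted by β-scintillation. IC50/Ki came from competition plots: three assays, each in triplicate.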

[6] = target: T3, Sodium-dependent serotonin transporter (Homo sapiens, UniProt P31645); assay: Binding affinity to SERT (unknown origin)
T3 sequence (P31645 whole entry): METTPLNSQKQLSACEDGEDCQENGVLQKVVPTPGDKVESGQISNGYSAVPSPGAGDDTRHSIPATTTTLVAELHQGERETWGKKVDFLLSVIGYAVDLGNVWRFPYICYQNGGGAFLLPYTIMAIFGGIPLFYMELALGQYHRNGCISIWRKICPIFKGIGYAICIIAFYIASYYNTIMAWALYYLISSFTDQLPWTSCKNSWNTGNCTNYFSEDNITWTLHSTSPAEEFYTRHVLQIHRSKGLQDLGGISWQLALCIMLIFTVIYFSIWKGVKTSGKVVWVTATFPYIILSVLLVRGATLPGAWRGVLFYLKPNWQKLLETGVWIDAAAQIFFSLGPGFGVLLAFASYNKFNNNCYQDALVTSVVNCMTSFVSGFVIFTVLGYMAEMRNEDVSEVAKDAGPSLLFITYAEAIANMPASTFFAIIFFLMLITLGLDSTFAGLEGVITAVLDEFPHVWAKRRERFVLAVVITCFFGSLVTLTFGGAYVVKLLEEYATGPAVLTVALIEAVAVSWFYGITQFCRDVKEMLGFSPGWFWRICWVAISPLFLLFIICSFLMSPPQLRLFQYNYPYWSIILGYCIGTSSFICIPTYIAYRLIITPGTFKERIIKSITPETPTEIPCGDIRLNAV
Outline: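 Human SERT membranes (9 µg protein/unit) in 100 mM NaCl, 50 mM Tris-HCl pH 7.4, with [3H]imipramine as radioligand. Run as the DAT competition assay: 2 h incubation, centrifugation at about 40,000g and β-scintillation counting. IC50 and Ki are derived from competition plots.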

[7] = Lipophilicity, log D of the compound; type: physicochemical; conditions: octanol/water
Outline: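 HPLC method on a short polymeric ODP-50 column, with toluene and triphenylene co-injected as standards of known logD and k'. A linear gradient runs from 10% MeOH/90% 25 mM phosphate buffer to 100% methanol over 9.4 min at 1.5 mL/min.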

[8] = target: T1, Sodium-dependent noradrenaline transporter; assay: Displacement of [3H][…] from human NET after 2 hrs by liquid scintillation counting analysis
[9] = target: T2, Sodium-dependent dopamine transporter; assay: Displacement of [3H]WIN35428 from human DAT after 2 hrs by liquid scintillation counting analysis
Outline: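 Competition binding on human DAT membranes (12.7 µg protein/unit) in 100 mM NaCl, 50 mM Tris-HCl pH 7.4, with [3H]WIN 35,428 added as a 3 nM solution. Nonspecific binding defined with 10 µM GBR 12909. After 2 h incubation, bound label is pelleted at about 40,000g, washed twice with ice-cold buffer and counted by β-scintillation. IC50 and Ki come from competition plots, three assays each in triplicate.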

[10] = target: T3, Sodium-dependent serotonin transporter; assay: Displacement of [3H][…] from human SERT after 2 hrs by liquid scintillation counting analysis
[11] = species on record: Homo sapiens; assay: Selectivity ratio of Ki for human NET to Ki for human DAT
Outline: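 Ratio of Ki values from competition binding on human NET membranes ([3H]nisoxetine) and human DAT membranes ([3H]WIN 35,428). Both were measured in 100 mM NaCl, 50 mM Tris-HCl pH 7.4 with 2 h incubation and scintillation counting.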

[12] = species on record: Homo sapiens; assay: Selectivity ratio of Ki for human SERT to Ki for human DAT
Outline: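 Ratio of Ki values from competition binding on human SERT membranes ([3H]imipramine) and human DAT membranes ([3H]WIN 35,428). Both were measured in 100 mM NaCl, 50 mM Tris-HCl pH 7.4 with 2 h incubation and scintillation counting.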

| SMILES | remaining at 1 h [1] | metabolised at 1 h [2] | remaining at 1 h [3] | Ki [4] | Ki [5] | Ki [6] | logD [7] | Ki [8] | Ki [9] | Ki [10] | Ratio Ki [11] | Ratio Ki [12] |
| --- | --- | --- | --- | --- | --- | --- | --- | --- | --- | --- | --- | --- |
| O=C(OCC[18F])[C@H]1[C@@H](c2ccc(I)cc2)C[C@@H]2CC[C@H]1N2C/C=C/I | 100% | 71.6% | 92% | – | – | – | – | – | – | – | – | – |
| COC(=O)[C@H]1[C@@H](c2ccc(I)cc2)C[C@@H]2CC[C@H]1N2C | – | – | – | 32.8 nM | 6.34 nM | 29.2 nM | – | – | – | – | – | – |
| COC(=O)[C@H]1[C@@H](c2ccc(C)cc2)C[C@@H]2CC[C@H]1N2C/C=C/I | – | – | – | > 1000 nM | – | 500 nM | – | – | – | – | – | – |
| COC(=O)[C@H]1[C@@H](c2ccc(I)cc2)C[C@@H]2CC[C@H]1N2C/C=C/I | 100% | 46.4% | 92% | – | – | – | 5.29 | 20 nM | 1.72 nM | 1.5 nM | 11 | – |
| O=C(OCCF)[C@H]1[C@@H](c2ccc(I)cc2)C[C@@H]2CC[C@H]1N2C/C=C/I | – | – | – | – | – | – | 5.39 | 153 nM | 1.33 nM | 2.4 nM | 115 | 1.8 |
| O=C(O)[C@H]1[C@@H](c2ccc(I)cc2)C[C@@H]2CC[C@H]1N2C/C=C/I | – | – | – | – | – | – | 0.8 | 785 nM | 37 nM | 71.4 nM | – | – |
